Results taken from ChEMBL document CHEMBL3596113, “Callyaerins from the Marine Sponge Callyspongia aerizusa: Cyclic Peptides with Antitubercular Activity” (J Nat Prod, 2015).
≈ marks a conversion by molar mass, not a printed value.

Tests used:
[1] = system: Mycobacterium tuberculosis; assay: Antitubercular activity against Mycobacterium tuberculosis after 6 days by resazurin dye reduction method; format: functional; conditions: 144 h; for MIC: read-out: MIC100
Method in brief: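 M. tuberculosis grown aerobically at 37 °C in Middlebrook 7H9 with 0.5% glycerol, 0.05% Tyloxapol, 10% ADS enrichment; log-phase cultures (OD600 ~1) seeded at 1 × 10^5 cells/well, exposed to test substances 6 days. Resazurin added ~8 h, then formalin fixation (5% final); fluorescence ex 540/em 590 nm. Growth relative to rifampicin (0%) and DMSO (100%) controls; MIC90 = 90% growth inhibition.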

[2] = system: THP-1; assay: (§1) Cytotoxicity against human THP1 cells assessed as cell growth inhibition after 48 hrs by resazurin dye reduction method; format: cell-based; conditions: Homo sapiens, THP-1, 48 h
Method in brief: (§2)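 THP-1 human monocytic cells were grown in RPMI 1640 with 10% FBS, and MRC-5 fetal lung fibroblasts in DMEM with 10% FBS, at 37 °C in humidified 5% CO2. About 5 × 10^4 cells per well were exposed to compounds for 48 h, then to resazurin for about 3 h more. Fluorescence was read at ex 540/em 590 nm. Growth was set against uninoculated (0%) and untreated (100%) controls, and IC50 was taken as the concentration giving 50% growth inhibition.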

[3] = system: MRC5; assay: (§3) Cytotoxicity against human MRC5 cells assessed as cell growth inhibition after 48 hrs by resazurin dye reduction method; format: cell-based; conditions: Homo sapiens, MRC5, 48 h; method in brief: as §2
[4] = as §1; format: cell-based, THP-1; conditions: human, THP-1 cells; method in brief: as §2
[5] = as §3; format: cell-based; conditions: human, MRC5 cells; method in brief: as §2

## COC1NC(=O)N/C1=C\[C@@H]1N/C=C(/C(=O)N2CCC[C@H]2C(=O)N[C@@H](CC(C)C)C(=O)N[C@@H](Cc2ccccc2)C(=O)NCC(N)=O)NC(=O)[C@H](C(C)C)NC(=O)[C@@H]2CCCN2C(=O)[C@@H]2CCCN2C(=O)[C@H](CC(C)C)NC(=O)[C@H](CC(C)C)NC(=O)[C@@H]2C[C@@H](O)CN2C1=O (stereo partly drawn)
[1]
  MIC90: > 100 µM
[2]
  IC50: > 10 µM
[3]
  IC50: > 10 µM

## CC[C@H](C)[C@@H]1NC(=O)[C@H](CCC(=O)O)NC(=O)[C@@H]2C[C@@H](O)CN2C(=O)[C@H]([C@@H](C)CC)N/C=C(/C(=O)N2CCC[C@H]2C(=O)N[C@@H](CC(C)C)C(=O)N[C@@H](Cc2ccccc2)C(N)=O)NC(=O)[C@H](CC(C)C)NC(=O)[C@@H]2CCCN2C(=O)[C@@H]2CCCN2C(=O)[C@H](C(C)C)NC1=O
[1]
  MIC90: > 100 µM
[2]
  IC50: > 10 µM
[3]
  IC50: > 10 µM

## CC[C@H](C)[C@H](NC(=O)[C@H](Cc1ccccc1)NC(=O)[C@@H]1CCCN1C(=O)/C1=C/N[C@@H](Cc2ccccc2)C(=O)N2CCC[C@H]2C(=O)N[C@@H](Cc2ccccc2)C(=O)NCC(=O)N[C@@H](CC(C)C)C(=O)N2CCC[C@H]2C(=O)N2CCC[C@H]2C(=O)N[C@@H](Cc2ccccc2)C(=O)N1)C(=O)N[C@@H](CC(=O)O)C(=O)O
[1]
  MIC90: > 100 µM
[2]
  IC50: > 10 µM
[3]
  IC50: > 10 µM

## CC[C@H](C)[C@H](NC(=O)[C@@H](NC(=O)[C@@H]1CCCN1C(=O)/C1=C/N[C@@H](Cc2ccccc2)C(=O)N2CCC[C@H]2C(=O)N[C@@H](CC(C)C)C(=O)N[C@@H](Cc2ccccc2)C(=O)N2CCC[C@H]2C(=O)N2CCC[C@H]2C(=O)N[C@@H](C(C)C)C(=O)N1)[C@@H](C)CC)C(=O)NCC(N)=O
[1]
  MIC90: > 100 µM
[2]
  IC50: > 10 µM
[3]
  IC50: > 10 µM

## CC(C)C[C@H](NC(=O)[C@@H]1CCCN1C(=O)/C1=C/N[C@@H](CC(C)C)C(=O)N2CCC[C@H]2C(=O)N[C@@H](Cc2ccccc2)C(=O)N[C@@H](Cc2ccccc2)C(=O)N2CCC[C@H]2C(=O)N2CCC[C@H]2C(=O)N[C@@H](C(C)C)C(=O)N1)C(=O)N[C@@H](Cc1ccccc1)C(=O)NCC(N)=O
[1]
  MIC90: > 100 µM
[2]
  IC50: > 10 µM
[3]
  IC50: > 10 µM

## CC[C@@H](C)[C@@H]1NC(=O)[C@H](C(C)C)NC(=O)[C@@H]2C[C@@H](O)CN2C(=O)[C@H]([C@@H](C)CC)N/C=C(\C(=O)N2CCC[C@H]2C(=O)N[C@H](C(=O)N[C@@H](Cc2ccccc2)C(=O)NCC(N)=O)[C@@H](C)CC)NC(=O)[C@H](CC(C)C)NC(=O)[C@@H]2CCCN2C(=O)[C@@H]2CCCN2C(=O)[C@H](CC(C)C)NC1=O [CALLYAERIN A]
[1]
  MIC90: 2 µM (≈ 2.72 µg/mL)
  MIC: 6 µM (≈ 8.15 µg/mL)
[4]
  IC90 at 48 h: 50 µM
[2]
  IC50: 30 µM
[5]
  IC90 at 48 h: 40 µM
[3]
  IC50: 20 µM

## CC[C@@H](C)[C@@H]1NC(=O)[C@H]([C@@H](C)CC)NC(=O)[C@@H]2C[C@@H](O)CN2C(=O)[C@H]([C@H](C)CC)N/C=C(\C(=O)N2CCC[C@H]2C(=O)N[C@H](C(=O)N[C@H](C(=O)O)[C@@H](C)CC)[C@@H](C)CC)NC(=O)[C@H](CC(C)C)NC(=O)[C@@H]2CCCN2C(=O)[C@@H]2CCCN2C(=O)[C@H](CC(C)C)NC1=O [CALLYAERIN B]
[1]
  MIC90: 5 µM (≈ 6.41 µg/mL)
  MIC: 10 µM (≈ 12.8 µg/mL)
[4]
  IC90 at 48 h: 30 µM
[2]
  IC50: 5 µM
[5]
  IC90 at 48 h: 6 µM
[3]
  IC50: 2 µM

## CC[C@H](C)[C@H](NC(=O)[C@@H](NC(=O)[C@@H]1CCCN1C(=O)/C1=C/N[C@@H](CC(C)C)C(=O)N2CCC[C@H]2C(=O)N[C@@H](Cc2ccccc2)C(=O)N[C@@H](Cc2ccccc2)C(=O)N2CCC[C@H]2C(=O)N2CCC[C@H]2C(=O)N[C@@H](C(C)C)C(=O)N1)[C@@H](C)CC)C(=O)NCC(=O)O [CALLYAERIN E]
[1]
  MIC90: 100 µM (≈ 126 µg/mL)
[2]
  IC50: > 10 µM
[3]
  IC50: > 10 µM

## CC[C@H](C)[C@H](NC(=O)[C@H](Cc1ccccc1)NC(=O)[C@H](CC(C)C)NC(=O)[C@@H]1CCCN1C(=O)/C1=C\N[C@@H](C(C)C)C(=O)N2CCC[C@H]2C(=O)N[C@@H](C(C)C)C(=O)N[C@@H](Cc2ccccc2)C(=O)N2CCC[C@H]2C(=O)N1)C(=O)O [CALLYAERIN F]
[1]
  MIC90: 50 µM (≈ 54.8 µg/mL)
[2]
  IC50: > 10 µM
[3]
  IC50: > 10 µM

## CC[C@@H](CO)NCCN[C@@H](CC)CO [ETHAMBUTOL]
[1]
  MIC90: 1.25 µM (≈ 0.255 µg/mL)
  MIC: 5 µM (≈ 1.02 µg/mL)

## NNC(=O)c1ccncc1 [ISONIAZID]
[1]
  MIC90: 0.625 µM (≈ 0.0857 µg/mL)
  MIC: 1.25 µM (≈ 0.171 µg/mL)

## CO[C@H]1/C=C/O[C@@]2(C)Oc3c(C)c(O)c4c(O)c(c(/C=N/N5CCN(C)CC5)c(O)c4c3C2=O)NC(=O)/C(C)=C\C=C\[C@H](C)[C@H](O)[C@@H](C)[C@@H](O)[C@@H](C)[C@H](OC(C)=O)[C@@H]1C [RIFAMPIN]
[1]
  MIC90: < 0.1 µM
  MIC: 0.5 µM (≈ 0.411 µg/mL)
[4]
  IC90 at 48 h: > 100 µM
[2]
  IC50: > 100 µM
[5]
  IC90 at 48 h: > 100 µM
[3]
  IC50: > 100 µM
